A selection: hits, their analogues and other compounds. The true share with any hit is near 2%.
CHRM1 antagonist: antagonists of human M1 muscarinic receptor; P11229; CHO-K1 hM1, Fluo-8 calcium fluorescence, ACh EC80 antagonist; 360,000 tested, 1.3% active; inhibition, % at 3 µM; AID 588852;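 active means percent inhibition above its own plate's cutoff, namely the mean of that plate's compound wells plus 3 SD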;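 further: peak over basal fluorescence ratio during 140 s after agonist addition; 0% = ACh EC80 plus DMSO and 100% = DMSO alone without agonist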
CHRM1 PAM: human CHRM1 positive allosteric modulation; 360,000 tested, 0.088% active; P11229; CHO-K1 hM1, Fluo-8 calcium fluorescence, ACh EC20; 0% = ACh EC20, 100% = maximal ACh; activation, % at 3 µM; in the data active means activation above about 19%, passing the limit was not always enough
CHRM5 PAM: CHRM5 positive allosteric modulation. CHO-K1 hM5, Fluo-8 calcium, ACh EC20 PAM; 0% = ACh EC20, 100% = ACh EC100. P08912. 360,000 tested, 0.3% active. activation, % at 3 µM;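 active means activation above the run cutoff, the mean activation of all test compounds plus 3 SD, cut at about 18% in these data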
Target sequence (P08912 whole entry, looked up): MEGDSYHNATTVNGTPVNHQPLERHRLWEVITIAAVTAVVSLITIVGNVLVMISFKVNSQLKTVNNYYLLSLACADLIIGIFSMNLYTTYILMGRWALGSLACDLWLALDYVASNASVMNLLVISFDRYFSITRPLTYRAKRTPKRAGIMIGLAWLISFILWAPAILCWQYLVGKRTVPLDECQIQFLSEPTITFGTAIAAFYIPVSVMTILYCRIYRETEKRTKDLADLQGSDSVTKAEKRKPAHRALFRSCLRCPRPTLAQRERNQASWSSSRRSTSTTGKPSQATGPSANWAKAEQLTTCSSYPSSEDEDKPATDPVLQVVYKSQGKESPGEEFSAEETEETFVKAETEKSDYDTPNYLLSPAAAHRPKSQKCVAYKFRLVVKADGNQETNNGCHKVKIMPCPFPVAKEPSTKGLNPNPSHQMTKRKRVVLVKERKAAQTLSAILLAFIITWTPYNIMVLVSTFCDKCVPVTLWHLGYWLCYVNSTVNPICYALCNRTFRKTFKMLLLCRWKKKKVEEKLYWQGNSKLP
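System: CHO-K1 hM5 cells. Reagent: acetylcholine, EC20 level. Compound dosing: single dose, 3 µM nominal final test concentration. Timing: Post-acetylcholine fluorescence recording 140 s. Detection: Fluo-8 calcium fluorescence. Read-out: % activation, ACh-normalized. Benchmarks: ACh EC20 and EC100 wells. Repeats: singlicate, one well per test compound.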
M1 ag: human M1 muscarinic receptor agonism; activation, % at 3 µM; P11229; CHO-K1 hM1, Fluo-8 calcium fluorescence, agonist mode; 0% DMSO, 100% acetylcholine EC100; 360,000 tested, 0.33% active; AID 588814;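 active means activation above the run's mean compound activation plus 3 SD, cut at about 16% in these data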;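 further: peak over basal fluorescence ratio within a 140 s kinetic read after compound addition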
CHRM5 agonist: agonists of human muscarinic M5 receptor (CHRM5) | P08912 | CHO-K1 hM5 cells, Fluo-8 calcium fluorescence; 0% DMSO wells, 100% maximal acetylcholine response | activation, % at 3 µM | 360,000 tested, 0.19% active | AID 624037;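 active means activation above the run's mean over test compounds plus 3 SD, cut at about 23% in these data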;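 further: signal is peak over basal fluorescence ratio across the kinetic read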
M5 antag: CHRM5 antagonism in calcium assay; AID 624040; CHO-hM5 cells, Fluo-8 calcium fluorescence, ACh EC80; 360,000 tested, 0.59% active; inhibition, % at 3 µM;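 active means inhibition above a per-plate cutoff, the mean of that plate's test compounds plus 3 SD, cut at about 27% in these data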;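 further: 0% = acetylcholine EC80 with DMSO and 100% = DMSO without agonist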
* hit, by the source's call; · = no result shown.

SMILES | CHRM1 antagonist | CHRM1 PAM | CHRM5 PAM | M1 ag | CHRM5 agonist | M5 antag
COc1cc(C(=O)Nc2cccc(NC(=O)c3ccccc3)c2)cc(OC)c1OC | 13 | -11 | -25 | -4 | -7 | 30*
CCCn1cc(SCC(=O)Nc2ccc3c(c2)OCO3)c2ccccc21 | -3 | -10 | -20 | 0 | 29* | 5
CCOC(=O)C1CCCN(c2cc(=O)n(Cc3ccc(F)cc3)c(=O)[nH]2)C1 (stereo not given) | 1 | -9 | -3 | 22* | 24* | -6
COc1cc(/C=C2\SC(=S)N(NC(=O)c3ccc(O)cc3)C2=O)ccc1O | 35 | -13 | -20 | 37* | 60* | 24
CC(C)Cn1c(-c2ccccc2F)n[nH]c1=S | -10 | 7 | 2 | -3 | -4 | 46*
O=C(C1CCN(S(=O)(=O)c2cccc3cccnc23)CC1)N1CCn2c1nc1ccccc12 | 11 | -1 | -8 | 43* | 3 | 2
Cc1ccc(C(=O)NC(c2ccccc2)C(Cl)Cl)cc1 (stereo not given) | -9 | 6 | -4 | -6 | -4 | 7
CN(Cc1nccn1C)C(=O)c1ccc2nc(Cc3ccccc3F)oc2c1 | 48* | -22 | 0 | -6 | -10 | -5
O=C(Nc1ccncc1)Nc1cccc(Cl)c1 | 18 | -10 | -13 | 5 | 9 | 31*
COc1ccc(Nc2nnc(SCC(=O)N(CC(C)C)C3CCS(=O)(=O)C3)s2)cc1 (stereo not given) | -6 | 2 | -4 | -6 | -1 | 1
CC1(C)CC(NS(=O)(=O)c2ccc3ccccc3c2)CC(C)(C)N1 | -6 | 15 | 18* | 0 | -2 | -10
COc1ccc(NC(=O)C2Cc3c(-c4cccc(C(C)=O)c4)ccnc3O2)cn1 (stereo not given) | -15 | 15 | 3 | 4 | 2 | -4
COC1=CC(=O)OC(c2ccc(C#N)cc2)C1 (stereo not given) | · | · | -2 | · | 0 | 0
CCOC(=O)c1c(C)[nH]c(C(=O)OCC(=O)Nc2sccc2C(N)=O)c1C | 31* | -16 | -20 | 0 | 0 | 6
CCN(CC(=O)Nc1ccc2c(c1)OCCO2)C(=O)C(C)Oc1ccc(F)cc1 (stereo not given) | -13 | 13 | 4 | -3 | 1 | 4
Cc1cccc2cc(-c3nc4c(C)cccn4c3NCc3ccco3)c(=O)[nH]c12 | 28* | -15 | -14 | 2 | -6 | 5
CCc1c(C#N)c(SCCC(=O)Nc2cccc(OC)c2)nc2c1C(=O)CC(C)(C)C2 | 14 | -11 | -12 | -1 | -2 | 6
O=C(NCc1cccnc1)c1cccc(S(=O)(=O)N2CCOCC2)c1 | -1 | 9 | 31* | -5 | 4 | 3
CN(C)C(=O)c1ccc(Cc2cn(C)c3ccccc23)nc1 | -20 | 14 | -2 | 0 | 2 | -1
O=C(Nc1ccc(F)cc1)Nc1ccccc1NS(=O)(=O)c1cccs1 | 10 | -13 | -19 | 3 | 11 | 25
CCC(=O)N1CCCC(C)(C(=O)NS(=O)(=O)c2ccccc2Cl)C1 (stereo not given) | -9 | 3 | 3 | -1 | 1 | -1
CCCS(=O)(=O)NC(=O)C1(C)CCCN(C(=O)c2cncc(Br)c2)C1 (stereo not given) | -11 | 7 | 1 | -3 | -1 | -1
C/C(=N\NC(=O)CO/N=C(\C)c1cccs1)c1ccc(N)cc1 | 10 | -3 | -3 | -2 | -5 | 8
CC(C)Cc1ccc(C(C)C(=O)Nc2ccccc2O)cc1 (stereo not given) | 69* | -17 | -25 | 36* | 41* | 50*
O=C1C=C(NNC(=O)c2ccncc2)CC(c2ccccc2)C1 (stereo not given) | 0 | -4 | -12 | -6 | 33* | 8
CCC(=O)N1CCC1(C)C(=O)Nc1cc(OC)ccc1OC (stereo not given) | 1 | -2 | -1 | -3 | -3 | 20
